EBNA-1 inh – blocks EBNA-1 binding to DNA. EBNA-1 DNA binding, fluorescence polarization. inhibition, % at 14.8 µM. 0.34% of 300,000 active; in the data active means inhibition above about 28%
GPR7 antag – antagonists of human GPR7 (neuropeptides B/W receptor 1); inhibition, % at 4.4 µM; GPR7-expressing cells, fluorescence antagonist assay; P48145; 1.1% of 290,000 active; in the data active means inhibition above about 16%, passing the limit was not always enough;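 further: cells stimulated with the agonist NPW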
Target sequence (P48145 whole entry, looked up): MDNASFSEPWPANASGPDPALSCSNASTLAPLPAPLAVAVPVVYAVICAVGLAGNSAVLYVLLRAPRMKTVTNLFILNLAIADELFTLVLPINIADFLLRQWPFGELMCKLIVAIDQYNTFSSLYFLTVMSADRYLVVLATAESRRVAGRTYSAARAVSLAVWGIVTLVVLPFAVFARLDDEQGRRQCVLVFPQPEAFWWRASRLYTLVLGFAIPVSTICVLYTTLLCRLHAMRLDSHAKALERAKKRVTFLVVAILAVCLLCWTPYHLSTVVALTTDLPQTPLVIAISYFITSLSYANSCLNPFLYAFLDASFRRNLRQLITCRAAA
NS3 helicase inh – HCV NS3 helicase inhibition. 0.56% of 290,000 active. AID 1800. inhibition, % at 10.9 µM. NS3 helicase DNA unwinding, Cy5 molecular beacon fluorescence;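 active means inhibition above the mean of all tested compounds plus 3 SD, set per campaign, cut at about 35% in these data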
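test system = hepatitis C virus NS3 helicase domain fragment enzyme | reagent = annealed dual-labelled DNA beacon duplex, ATP-started | times = 1 h at 25 °C | detection = Cy5 fluorescence, 0 and 60 min reads | read-out basis = percent inhibition from t60/t0 fluorescence ratio | control set = DMSO and thioflavine S | replication = one well per compound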
FID counter – counter-screen for HCV NS3 helicase inhibitors: DNA intercalator displacement. AID 1845. inhibition, % at 7.9 µM. 0.17% of 290,000 active. DNA fluorescent intercalator displacement, fluorescence; in the data active means inhibition above about 37%;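 further: higher means more ethidium bromide displaced from hairpin DNA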
ZTA DNA inh – ZTA (EBV) inhibition in EBNA-1 counter-screen. P03206. ZTA-DNA binding, fluorescence polarization. inhibition, % at 11 µM. 0.15% of 320,000 active. AID 2234; in the data active means inhibition above about 33%
Each line names hits and unclear results; the compound was inactive in the other large screens. Rows were chosen to be rich in hits. Some 2% of all compounds tested hit in one or more screens of this group.

COc1cccc(-c2nc(=S)c3c(n2Cc2ccco2)CCCC3)c1	none
CCNC(=S)NCc1ccc(Cl)cc1	none
Cc1ccc2nc(NC(=O)CSCC(=O)OCC(=O)c3ccc(Br)cc3)sc2c1	EBNA-1 inh 30
O=C(/C=C/c1ccc(Br)cc1)c1ccco1	GPR7 antag 22
CC(C)N(C)S(=O)(=O)c1ccc(NC(=O)CSC(=S)N2CCCC2)cc1	none (no result: GPR7 antag, NS3 helicase inh, FID counter)
O=[N+]([O-])c1cnc2ccccc2c1	none
COc1ccc(-n2c(=S)[nH]c3cc(C(=O)Nc4ccccc4OC)ccc3c2=O)cc1	none
Cc1nonc1OCCNc1ccc([N+](=O)[O-])cc1	none
Cc1ccc2nc3c(cc(C(=O)NCCc4ccccc4)c(=N)n3CCN3CCOCC3)c(=O)n2c1	none
Cc1cccc(NS(=O)(=O)c2ccc(C(=O)N3CCC3)cc2)c1C	none (no result: GPR7 antag, NS3 helicase inh, FID counter)
c1ccc(-n2cc(CN3CCCC(CN4CCCC4)C3)c(-c3ccc4c(c3)OCO4)n2)cc1 (stereo unspecified)	FID counter 40
CC1(C)CSC(=NCCc2ccccc2)N1C(=O)c1ccc(C#N)cc1	GPR7 antag 20
Clc1ccc(Oc2ncnc3oc(-c4ccccc4)cc23)cc1	none
CCOC(=O)N1CCN(S(=O)(=O)c2ccc(C(=O)Nc3sc4c(c3C(N)=O)CC(C)(C)NC4(C)C)cc2)CC1	FID counter 41
Cc1ccc(NC(=O)Cn2ncc(Cl)c(Cl)c2=O)cc1S(=O)(=O)N1CCCCC1	none (no result: EBNA-1 inh, GPR7 antag, NS3 helicase inh, FID counter)
COc1cc(CNC(C)(C)CO)cc(Br)c1OCc1ccc(Cl)cc1	GPR7 antag 37
COc1ccc(-c2ccc(=O)n(Cc3cccc([N+](=O)[O-])c3)n2)cc1	GPR7 antag 39
Cc1ccccc1NC(=O)CCNS(=O)(=O)c1cccc2nsnc12	none
O=S(=O)(N/N=C/c1ccccc1OCc1ccc(Cl)cc1)c1ccccc1	none
c1ccc(CN2CCC(Nc3nc(-c4ccccc4)nc4ccccc34)CC2)cc1	FID counter 42
CCOc1cccc2sc(N(CCN(C)C)C(=O)/C=C/c3cccs3)nc12	none
CN(C)C/C=C/C(O)(c1ccccc1)c1ccccc1	none
Cc1nc2sc3c(c2c(=O)[nH]1)CCC3	none
N#Cc1nc(COc2ccc(Br)cc2)oc1N1CCN(Cc2ccccc2)CC1	GPR7 antag 29 (no result: EBNA-1 inh, ZTA DNA inh)
O=C(Cc1cccs1)N(CC1CCCO1)C1(C(=O)NC2CCCC2)CCCCC1 (stereo unspecified)	GPR7 antag 37
O=C(CN1C(=O)NC(CCc2ccccc2)C1=O)NC1CC1 (stereo unspecified)	GPR7 antag 24
O=C(OCC(=O)N1CCN(C(=O)c2ccco2)CC1)c1ccccc1OCc1ccc(Cl)cc1	GPR7 antag 28
COc1ccccc1C1CC(c2ccc(C)cc2)Nc2ncnn21 (stereo unspecified)	GPR7 antag 14.2
Cc1cc(Cc2ccc([N+](=O)[O-])cc2)c(C)cn1	none
OC1(c2ccc(OC(F)F)cc2)CSC(=Nc2cccnc2)N1Cc1ccco1 (stereo unspecified)	GPR7 antag 20.0 (no result: EBNA-1 inh, ZTA DNA inh)
CCC(C(=O)Nc1ccon1)c1ccccc1 (stereo unspecified)	none
CCOC(=O)CN1C(=O)S/C(=C/c2ccco2)C1=O	none
N=c1c2c(-c3ccccc3)c(-c3ccccc3)n(Cc3ccccc3)c2ncn1CCO	FID counter 37
O=C(CN1CC(c2ccccc2)CC1=O)OCc1cccc(Br)c1 (stereo unspecified)	none
Cn1c(-c2ccc3c(c2)OCO3)cc(=O)c2ccccc21	none
Cc1ccc(Oc2ccc(S(=O)(=O)N3CCOCC3)cc2C(N)=O)cc1C	none
COc1cc(-c2noc(C3CCCN(C(=O)c4c(F)cccc4F)C3)n2)cc(OC)c1OC (stereo unspecified)	none
